Drawing on ChEMBL document CHEMBL4387779, “Design and synthesis of 4β-Acetamidobenzofuranone-podophyllotoxin hybrids and their anti-cancer evaluation” (Bioorg Med Chem Lett, 2019), this text covers IC50 for eight molecules.

Structures are written as SMILES.

Assay type in all cases: functional, cell-based
In one assay the test system is MCF7. The assay can be described thus: Cytotoxicity against human MCF7 cells after 24 hrs by MTT assay. As to conditions: MCF7, 24 h. The essentials:
(§1)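 Cells seeded at 1×10⁴ per well in complete medium and held 18 h at 37 °C, 5% CO₂. Medium then replaced with fresh medium containing test compounds or etoposide at 0.5, 1 and 2 μM, incubated 24 h at 37 °C. MTT dye added for 2 h, formazan solubilized in extraction buffer, absorbance read at 570 nm. Values mean±SD, three experiments in triplicate.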

The test system of another assay is DU-145. Description: Cytotoxicity against human DU145 cells after 24 hrs by MTT assay. As to conditions: DU-145, 24 h. The essentials:
as §1

In the next assay the test system is MDA-MB-231. The assay can be described thus: Cytotoxicity against human MDA-MB-231 cells after 24 hrs by MTT assay. The following applies: MDA-MB-231, 24 h. The essentials:
as §1

The next assay deals with A549. Description: Cytotoxicity against human A549 cells after 24 hrs by MTT assay. As to conditions: A549, 24 h. In outline: as §1

For the molecule `COc1ccc(/C=C2\Oc3ccccc3C2=O)cc1OCC(=O)N[C@@H]1c2cc3c(cc2[C@@H](c2cc(OC)c(OC)c(OC)c2)[C@H]2C(=O)OC[C@@H]21)OCO3`, the IC50 with MCF7 was found to be 6.23 µM; in the assay on DU-145, 2.55 µM; in the assay on MDA-MB-231 it was 8.23 µM; in the assay on A549, 7.23 µM.

Turning to `COc1cc(/C=C2\Oc3ccccc3C2=O)ccc1OCC(=O)N[C@@H]1c2cc3c(cc2[C@@H](c2cc(OC)c(OC)c(OC)c2)[C@H]2C(=O)OC[C@@H]21)OCO3`, the IC50 is 4.51 µM in the assay on MCF7, 3.82 µM in the assay on DU-145 and 2.75 µM in the assay with A549.

On to `COc1cc([C@@H]2c3cc4c(cc3[C@@H](NC(=O)COc3c(OC)cc(/C=C5\Oc6c(OC)cccc6C5=O)cc3OC)[C@H]3COC(=O)[C@H]23)OCO4)cc(OC)c1OC`, for which the IC50 in the assay on MCF7 turned out to be 0.23 µM; with DU-145, 1.22 µM; in the assay on MDA-MB-231, 0.87 µM; in the assay on A549 it was 1.45 µM.

As for `COc1cc([C@@H]2c3cc4c(cc3[C@@H](O[C@@H]3O[C@@H]5CO[C@@H](C)O[C@H]5[C@H](O)[C@H]3O)[C@H]3COC(=O)[C@H]23)OCO4)cc(OC)c1O` [ETOPOSIDE], the IC50 with MCF7 amounted to 2.11 µM; in the assay on DU-145, 1.97 µM.

For `COc1cc([C@@H]2c3cc4c(cc3[C@@H](NC(=O)COc3ccc(/C=C5\Oc6ccccc6C5=O)cc3)[C@H]3COC(=O)[C@H]23)OCO4)cc(OC)c1OC`, the IC50 in the assay on MCF7 amounted to 0.13 µM; in the assay on DU-145 it was 0.97 µM; with MDA-MB-231, 0.45 µM; in the assay with A549, 0.1 µM.

Take `COc1ccc(/C=C2\Oc3c(OC)cccc3C2=O)cc1OCC(=O)N[C@@H]1c2cc3c(cc2[C@@H](c2cc(OC)c(OC)c(OC)c2)[C@H]2C(=O)OC[C@@H]21)OCO3`: the IC50 in the assay on MCF7 is 1.87 µM; in the assay with DU-145, 2.33 µM; in the assay on MDA-MB-231, 2.18 µM.

As to `COc1cc([C@@H]2c3cc4c(cc3[C@@H](NC(=O)COc3ccc(/C=C5\Oc6c(OC)cccc6C5=O)cc3)[C@H]3COC(=O)[C@H]23)OCO4)cc(OC)c1OC`, the IC50 was determined as 1.98 µM in the assay with MCF7, 2.09 µM with DU-145, 1.68 µM in the assay with MDA-MB-231 and 1.56 µM in the assay with A549.

For `COc1cc(/C=C2\Oc3c(OC)cccc3C2=O)ccc1OCC(=O)N[C@@H]1c2cc3c(cc2[C@@H](c2cc(OC)c(OC)c(OC)c2)[C@H]2C(=O)OC[C@@H]21)OCO3`, the IC50 in the assay with MCF7 is 2.35 µM; with DU-145 it was 3.98 µM; with MDA-MB-231 it was 2.6 µM; with A549, 2.99 µM.
